Measured values as given in ChEMBL document CHEMBL1143844, “Biochemical studies on the mechanism of human immunodeficiency virus type 1 reverse transcriptase resistance to 1-(beta-D-dioxolane)thymine triphosphate” (Antimicrob Agents Chemother, 2007).

What was measured:
[1] = Inhibition of HIV1 reverse transcriptase 41L/67N/70R/184V/210W/215Y mutant by heteropolymeric DNA polymerase assay; set-up: species or system Human immunodeficiency virus 1
Method in brief: (§1)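 Purified p66/p51 HIV-1 RT, or p66 homodimer for 65R, at 30–100 pM (about 1.5–4.5 mU/well). Plate-bound 18-mer DNA primer on a 50-base 5′-A12-(GTCA)5-3′ DNA template. dATP, dGTP, dCTP and BrdUTP at 1.0 μM each, no ATP. Buffer: HEPES 50 mM pH 7.3, 10 mM MgCl2. Incubation 180 min at 33°C, NaOH dehybridization, anti-BrdU-AP tracer, A405. IC50 from seven inhibitor concentrations, at least two experiments in duplicate.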

[2] = target: T1, Human immunodeficiency virus type 1 reverse transcriptase (Human immunodeficiency virus 1, UniProt Q72547); assay: Inhibition of HIV1 pNL4-3 reverse transcriptase wild type pNL4-3 in presence of 5 mM ATP by heteropolymeric DNA polymerase assay
Method in brief: (§2)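 Heteropolymeric DNA assay with 5 mM ATP added: immobilized 18-mer primer, 5′-A12-(GTCA)5 50-mer template, dATP/dGTP/dCTP/BrdUTP at 1.0 μM each, HEPES 50 mM pH 7.3, MgCl2 10 mM. RT 30–100 pM, incubated at 33°C for 180 min. NaOH strand separation, then anti-BrdU-AP detection at 405 nm. IC50 fitted from seven inhibitor concentrations; two to four runs in duplicate.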

[3] = target: T1, Human immunodeficiency virus type 1 reverse transcriptase; assay: Inhibition of HIV1 pNL4-3 reverse transcriptase wild type pNL4-3 by heteropolymeric DNA polymerase assay
Method in brief: (§3)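 Heteropolymeric assay without ATP: plate-bound 18-mer DNA primer (~110 nM) with 50-mer 5′-A12-(GTCA)5 template (190 nM). dATP, dGTP, dCTP and BrdUTP at 1.0 μM each, in HEPES 50 mM pH 7.3, MgCl2 10 mM. RT 30–100 pM, 33°C for 180 min, then NaOH dehybridization and anti-BrdU-AP tracer read at 405 nm. IC50 from seven triphosphate concentrations; two to four runs in duplicate.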

[4] = Inhibition of HIV1 LAI reverse transcriptase 65R mutant by heteropolymeric DNA polymerase assay; set-up: species or system Human immunodeficiency virus 1; method in brief: as §1
[5] = Inhibition of HIV1 reverse transcriptase 75I/77L/116Y/151M mutant in presence of 5 mM ATP by heteropolymeric DNA polymerase assay; set-up: species or system Human immunodeficiency virus 1
Method in brief: (§4)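 Heteropolymeric DNA polymerase assay with ATP added at 5 mM. Purified HIV-1 RT at 30–100 pM acts on a plate-bound DNA primer with a 5′-A12-(GTCA)5-3′ template. dATP, dGTP, dCTP and BrdUTP at 1.0 μM each. Incubation 180 min at 33°C. BrdUMP incorporation read via anti-BrdU-AP at 405 nm after NaOH dehybridization. IC50 from seven inhibitor concentrations, at least two experiments in duplicate.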

[6] = Inhibition of HIV1 reverse transcriptase 184V mutant by heteropolymeric DNA polymerase assay; set-up: species or system Human immunodeficiency virus 1; method in brief: as §1
[7] = Inhibition of HIV1 reverse transcriptase 41L/69S-SG/210W/215Y mutant by heteropolymeric DNA polymerase assay; set-up: species or system Human immunodeficiency virus 1; method in brief: as §1
[8] = Inhibition of HIV1 reverse transcriptase 41L/67N/70R/210W/215Y mutant by heteropolymeric DNA polymerase assay; set-up: species or system Human immunodeficiency virus 1; method in brief: as §1
[9] = Inhibition of HIV1 pNL4-3 reverse transcriptase 115F mutant in presence of 5 mM ATP by heteropolymeric DNA polymerase assay; set-up: species or system Human immunodeficiency virus 1; method in brief: as §4
[10] = Inhibition of HIV1 reverse transcriptase wild type HXB2(a) by heteropolymeric DNA polymerase assay; set-up: species or system Human immunodeficiency virus 1; method in brief: as §3
[11] = Inhibition of HIV1 reverse transcriptase 75I/77L/116Y/151M/184V mutant by heteropolymeric DNA polymerase assay; set-up: species or system Human immunodeficiency virus 1; method in brief: as §1
[12] = Inhibition of HIV1 reverse transcriptase 41L/67N/70R/184V/210W/215Y mutant in presence of 5 mM ATP by heteropolymeric DNA polymerase assay; set-up: species or system Human immunodeficiency virus 1; method in brief: as §4
[13] = Inhibition of HIV1 pNL4-3 reverse transcriptase 115F mutant by heteropolymeric DNA polymerase assay; set-up: species or system Human immunodeficiency virus 1; method in brief: as §1
[14] = Inhibition of HIV1 reverse transcriptase 41L/69S-SG/184V/210W/215Y mutant in presence of 5 mM ATP by heteropolymeric DNA polymerase assay; set-up: species or system Human immunodeficiency virus 1; method in brief: as §4
[15] = Inhibition of HIV1 reverse transcriptase 41L/69S-SG/210W/215Y mutant in presence of 5 mM ATP by heteropolymeric DNA polymerase assay; set-up: species or system Human immunodeficiency virus 1; method in brief: as §4
[16] = Inhibition of HIV1 reverse transcriptase 75I/77L/116Y/151M mutant by heteropolymeric DNA polymerase assay; set-up: species or system Human immunodeficiency virus 1; method in brief: as §1
[17] = Inhibition of HIV1 reverse transcriptase 184V mutant in presence of 5 mM ATP by heteropolymeric DNA polymerase assay; set-up: species or system Human immunodeficiency virus 1; method in brief: as §4
[18] = target: T1, Human immunodeficiency virus type 1 reverse transcriptase; assay: Inhibition of HIV1 LAI reverse transcriptase wild type in presence of 5 mM ATP by heteropolymeric DNA polymerase assay; method in brief: as §2
[19] = Inhibition of HIV1 reverse transcriptase wild type HXB2(a) in presence of 5 mM ATP by heteropolymeric DNA polymerase assay; set-up: species or system Human immunodeficiency virus 1; method in brief: as §2
[20] = Inhibition of HIV1 reverse transcriptase 75I/77L/116Y/151M/184V mutant in presence of 5 mM ATP by heteropolymeric DNA polymerase assay; set-up: species or system Human immunodeficiency virus 1; method in brief: as §4
[21] = Inhibition of HIV1 LAI reverse transcriptase 65R mutant in presence of 5 mM ATP by heteropolymeric DNA polymerase assay; set-up: species or system Human immunodeficiency virus 1; method in brief: as §4
[22] = target: T1, Human immunodeficiency virus type 1 reverse transcriptase; assay: Inhibition of HIV1 LAI reverse transcriptase wild type LAI by heteropolymeric DNA polymerase assay; method in brief: as §3
[23] = Inhibition of HIV1 reverse transcriptase 41L/69S-SG/184V/210W/215Y mutant by heteropolymeric DNA polymerase assay; set-up: species or system Human immunodeficiency virus 1; method in brief: as §1

Nc1nc(=O)c2ncn([C@H]3C=C[C@@H](COP(=O)(O)OP(=O)(O)OP(=O)(O)O)C3)c2[nH]1 [CARBOVIR 5'-TRIPHOSPHATE, (-)-] gave an IC50 [1] of 2700 nM, an IC50 [2] of 1800 nM and an IC50 [3] of 1200 nM. It also gave an IC50 [4] of 5000 nM, an IC50 [5] of 11000 nM and an IC50 [6] of 5500 nM. It also gave an IC50 [7] of 900 nM, an IC50 [8] of 900 nM and an IC50 [9] of 3600 nM. For the same compound, the IC50 [10] was 1100 nM, the IC50 [11] was 54000 nM and the IC50 [12] was 4500 nM. It also gave an IC50 [13] of 2600 nM, an IC50 [14] of 6400 nM and an IC50 [15] of 5100 nM. It also gave an IC50 [16] of 6600 nM, an IC50 [17] of 8400 nM and an IC50 [18] of 900 nM. It also gave an IC50 [19] of 1500 nM, an IC50 [20] of 18000 nM and an IC50 [21] of 5500 nM. It also gave an IC50 [22] of 680 nM and an IC50 [23] of 3400 nM.

Nc1nc2c(ncn2[C@H]2CO[C@@H](COP(=O)(O)OP(=O)(O)OP(=O)(O)O)O2)c(=O)[nH]1 gave an IC50 [1] of 140 nM, an IC50 [4] of 620 nM and an IC50 [5] of 1200 nM. The IC50 [6] was 200 nM, the IC50 [8] was 110 nM and the IC50 [10] was 120 nM. For the same compound, the IC50 [11] was 7200 nM, the IC50 [12] was 190 nM and the IC50 [14] was 260 nM. It also gave an IC50 [15] of 340 nM, an IC50 [16] of 2500 nM and an IC50 [17] of 200 nM. The IC50 [18] was 200 nM, the IC50 [19] was 150 nM and the IC50 [20] was 2400 nM. The IC50 [21] was 1300 nM, the IC50 [22] was 180 nM and the IC50 [23] was 140 nM.
